SR-BI DiI-HDL act: SR-BI HDL lipid transfer activation; AID 504775; CHO ldlA[mSR-BI] cells, DiI-HDL uptake fluorescence, 3 h; 100 = double the neutral-control signal; activation, % at 12.5 µM; hit rate 0.096% among 320,000;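 active = mean replicate activation of at least 60% and every replicate at or above 60%; inconclusive = mean or all-replicate condition met, but not both; inactive = mean below 60% and not all replicates reaching 60%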;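 note: 0% = median plate neutral-control signal and 100% = twice that signal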
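Test system: SR-BI-overexpressing, LDLR-lacking CHO cells; Medium: Ham's F12 with 0.5% BSA, HEPES 25 mM, pH 7.4; Schedule: 3 h, 37 °C; Technique: bottom-read fluorescence, 550/595 nm.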
XiGFP reactiv: X-chromosome reactivation activator; XiGFP mouse fibroblasts, % GFP-positive cells imaging, 3 d; cells co-treated with 5-aza-dC sensitizer; scaled so ellipticine positive control = 100%; activation, % at 7.58 µM; hit rate 0.055% among 360,000; AID 743238;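 active = mean normalized replicate activation at least 10% and every replicate at or above 10%; inconclusive = only one of the two criteria met; inactive = mean below 10% and not all replicates reach 10%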;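 note: 0% = median of on-plate neutral control wells and 100% = ellipticine 6 µM median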
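Assay system – SV40-immortalized XiGFP fibroblast cells, line 68-5-11 · Buffer or medium – DMEM supplemented with 5-aza-dC as sensitizing agent · Dosing – one concentration, pinned · Benchmarks – positive control ellipticine, 6 µM final · Times – 3 days compound exposure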
NSD2 HMT inh: inhibitors of human histone methyltransferase NSD2; O96028; NSD2 peptide methylation, AlphaScreen, 120 min; inhibition, % at 12.5 µM; hit rate 0.54% among 310,000; in the data active = inhibition above about 50%
sPLA2-III inh: Inhibits HGIII-sPLA2 liposome hydrolysis, primary screen; Q9NZ20; QFRET BODIPY PC-A2 liposome hydrolysis, fluorescence; inhibition, % at 12.2 µM; hit rate 0.56% among 370,000; AID 743126;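 active = inhibition above mean plus 3 SD of compounds lying within the high and low control bounds, cut at about 19% in these data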;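 note: 0% = median of test compound wells and 100% = no enzyme DMSO wells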
Target sequence (Q9NZ20 whole entry, looked up): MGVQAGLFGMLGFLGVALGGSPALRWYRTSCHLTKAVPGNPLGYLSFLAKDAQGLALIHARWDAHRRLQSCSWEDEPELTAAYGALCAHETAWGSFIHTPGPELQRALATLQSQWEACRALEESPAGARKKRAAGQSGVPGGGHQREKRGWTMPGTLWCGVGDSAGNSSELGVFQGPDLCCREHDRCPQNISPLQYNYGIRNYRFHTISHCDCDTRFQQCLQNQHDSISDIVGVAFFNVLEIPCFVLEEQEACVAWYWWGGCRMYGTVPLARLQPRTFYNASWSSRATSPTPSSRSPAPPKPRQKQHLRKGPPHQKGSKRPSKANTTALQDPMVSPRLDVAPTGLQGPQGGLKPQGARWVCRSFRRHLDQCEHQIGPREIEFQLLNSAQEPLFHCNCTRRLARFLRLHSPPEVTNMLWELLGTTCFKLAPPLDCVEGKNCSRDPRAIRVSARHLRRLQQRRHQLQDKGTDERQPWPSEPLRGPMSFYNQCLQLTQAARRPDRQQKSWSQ
ARNT-TACC3 inh: disruptors of human ARNT/TACC3 interaction | Q9Y6A5 | AlphaScreen His-ARNT PAS-B/GST-TACC3 binding, luminescence; TACC3 fragment carries E629A point mutation | inhibition, % at 9.99 µM | hit rate 0.66% among 390,000 | AID 623870;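 active = mean inhibition of replicates at least 50% and at least half of replicates each reaching 50%; inconclusive = half or more replicates reach 50% but mean below 50%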;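 note: 0% = complete ARNT plus TACC3 wells and 100% = ARNT alone without TACC3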
SR-BI DiI inh: blocks mouse SR-BI lipid uptake from DiI-HDL. AID 488896. inhibition, % at 12.5 µM. ldlA[mSR-BI] CHO cells, DiI-HDL uptake fluorescence, 3 h. Q61009. hit rate 0.96% among 320,000;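 active = mean replicate inhibition of at least 70% and a set share of replicates each scoring 70 or more; inconclusive = meets just one of the two criteria; inactive = fails both criteria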;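 note: 0% = median of neutral control wells and 100% = median of positive control wells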
The depositor's hits bear a star; ? = inconclusive; nt = no result shown. Shown are actives, neighbours in structure and some others; about 2% of the full set was active somewhere.

SMILES	SR-BI DiI-HDL act	XiGFP reactiv	NSD2 HMT inh	sPLA2-III inh	ARNT-TACC3 inh	SR-BI DiI inh
COc1cc(/C=C2\C(=O)N(c3cccc(C(=O)O)c3)N=C2C)ccc1OCc1ccccc1	nt	0.5	18.8	-8.3	nt	nt
COc1ccc(C(C)=O)cc1COC(=O)c1ccc(C)c(S(=O)(=O)N2CCOCC2)c1	-70.5	-0.1	nt	1.8	-4.3	70.5*
Cc1nn(-c2ccccc2)c(C)c1/C=N/NC(=O)c1cc(-c2ccc(Br)s2)[nH]n1	-70.5	nt	-0.6	3.9	0.0	70.5*
COc1ccc(CNC(=O)c2cc(C3CC3)on2)cc1	-11.9	0.2	nt	0.3	-11.3	11.9
COc1cc(OC)c2cc(C(=O)N/N=C/c3ccccc3O)[nH]c2c1	-122.9	-0.1	2.3	2.2	-4.3	122.9*
COCCn1c(=NC(=O)/C=C/c2cccs2)sc2cc(NC(C)=O)ccc21	-72.2	0.1	-1.4	-21.4	-5.5	72.2*
O=C(COC(=O)CNC(=O)c1ccccc1F)NCCC1=CCCCC1	28.9	0.2	0.5	2.7	-3.2	-28.9
CC1=C(C(=O)OCc2ccccc2)C(/C=C/c2ccccc2)NC(=S)N1 (centres undefined)	-73.9	0.4	-1.1	17.6	-14.2	73.9*
COc1ccc([C@H]2CC(=O)C=C(c3ccc(Cl)c(C(F)(F)F)c3)C2)cc1	-17.2	0.0	nt	3.1	-2.7	17.2
Cc1cc(Br)ccc1OCC(=O)NNC(=O)c1ccc(NC(=O)C2CC2)cc1	-46.8	nt	-5.2	-12.6	-6.2	46.8
CN(C)C(=O)c1ccc(-c2ccc([C@H]3[C@H](CO)N4CCCCN(C(=O)C5CCC5)C[C@@H]34)cc2)cc1	nt	nt	nt	nt	0.1	nt
c1ccc(-c2nc3ccccc3nc2-c2ccc(CN3CCC(c4nc5ccccc5[nH]4)CC3)cc2)cc1	nt	-0.1	nt	-7.2	nt	nt
CCOc1cc(CNCC(O)c2ccccc2)cc(Cl)c1OC (centres undefined)	-4.8	0.1	0.3	-7.7	nt	4.8
NNC(=O)CSc1cccc2cccnc12	40.9	-0.1	-1.5	-3.7	47.9*	-40.9
CC(=O)c1ccc(NC(=O)Nc2cccc(Cl)c2)cc1	-12.6	nt	-5.9	-46.5	-0.3	12.6
C[C@H]1CN([C@@H](C)CO)C(=O)Cc2cc(NC(=O)Cc3cn(C)c4ccccc34)ccc2O[C@@H]1CN(C)Cc1ccc(C(=O)O)cc1	nt	0.7	nt	nt	18.4	nt
C/C(=N\NC(=O)COc1ccccc1-c1ccccc1)c1ccccn1	-31.2	0.8	30.5	-9.5	8.8*	31.2
CCN(CC)S(=O)(=O)c1cccc(NC(=O)/C=C/c2ccc([N+](=O)[O-])cc2)c1	-75.9	0.0	-0.4	6.9	nt	75.9*
CCOC(=O)c1c(-c2ccccc2)csc1NC(=O)/C(C#N)=C\c1ccc(O)c(OC)c1	-84.6	0.3	1.0	-8.6	-2.5	84.6*
O=C(CSc1n[nH]c(-c2ccccn2)n1)Nc1ccccc1F	nt	-0.1	-1.6	-3.6	53.7*	nt
Oc1ccc(/C=N/Nc2ccnc3cc(Cl)ccc23)c(O)c1	nt	68.1*	2.6	-35.6	-6.2	nt
CC(C)NCC(O)Cn1c2c(c3ccccc31)CCc1c-2cnn1-c1ccccc1 (centres undefined)	-13.7	nt	21.8	21.3*	18.4	13.7
Oc1ccccc1-c1nc(NCc2cccnc2)c2ccccc2n1	-40.3	-0.7	-0.2	-7.9	-0.3	40.2
COC(=O)/C=C\C(C#N)(C#N)N=Cc1ccc(OC)cc1	3.8	0.0	-0.9	-0.9	4.8	-3.8
O=C(N/N=C/c1cc(Br)c(O)c(Br)c1O)c1cccnc1	3.1	0.1	16.9	1.3	70.3*	-3.1
SMILES	SR-BI DiI-HDL act	XiGFP reactiv	NSD2 HMT inh	sPLA2-III inh	ARNT-TACC3 inh	SR-BI DiI inh
CCOC(=O)c1c(Nc2ccc(Cl)cc2)sc(/C=C2\C=Nc3ccccc32)c1O	-90.8	0.0	-0.6	-1.8	-6.0	90.8*
O=C(Nc1sc2c(c1-c1nc3ccccc3[nH]1)CCCC2)C1CCCC1	-89.1	nt	-2.4	4.2	-13.7	89.1*
Cc1ccc(C(=O)Nc2nc(-c3ccc([N+](=O)[O-])cc3)cs2)o1	3.3	0.1	-0.8	-0.5	-1.5	-3.3
CCN(CC)S(=O)(=O)c1cccc(NC(=O)c2ccc(C#N)cc2)c1	-76.9	0.0	-2.7	-14.1	4.0	76.9*
COc1ccc(C2CC(c3ccccc3O)=NN2C(=O)c2ccccc2)cc1OC (centres undefined)	4.3	0.2	-1.3	-15.5	-4.8	-4.3
COc1ccc(C=Nc2cccnc2N)cc1	-17.8	nt	2.6	nt	28.4*	17.8
CCc1nc2c(OCC(=O)C(C)(C)C)cccn2c1N(C)C(=O)c1ccc(C)cc1	nt	0.0	-1.1	2.4	nt	nt
NC(=S)N/N=C/c1cccc(O)c1O	-46.6	0.0	3.8	9.7	nt	46.6
S=c1[nH]nc(-c2ccccn2)n1/N=C/c1ccc(Br)s1	10.7	0.0	-1.0	2.9	99.3*	-10.7
COc1cc([N+](=O)[O-])ccc1NC(=O)Nc1nc2c(s1)CCCC2	-72.3	0.2	-0.6	9.9	-3.7	72.3*
O=C(NCc1ccccc1Cl)c1cnccc1C(F)(F)F	14.7	0.2	-2.1	6.5	0.3	-14.7
Cc1ccc2nc(-c3ccc(CN4CCC(c5nc6ccccc6[nH]5)CC4)cc3)c(-c3ccccc3)nc2c1	nt	0.2	nt	0.7	nt	nt
COc1cccc(/C=N/N2CCN(c3ccc(Cl)cc3)CC2)c1OC	-4.6	0.1	1.4	3.9	-13.1	4.6
COCC1=C(C(=O)OC(C)OC(=O)OC(C)C)N2C(=O)[C@@H](NC(=O)/C(=N\OC)c3csc(N)n3)[C@H]2SC1 (some centres undefined)	-87.8	0.1	nt	-6.0	28.9	87.8*
COC(=O)c1cc2sccc2n1CC(=O)Nc1ccc(OC)c(OC)c1OC	34.2	nt	-6.6	-6.2	-2.7	-34.2
CN(CC(=O)Nc1ccc(Cl)c(Cl)c1)C(=O)C1CCC1	7.1	0.0	-2.8	5.3	nt	-7.1
C[C@H](CO)N1C[C@H](C)[C@@H](CN(C)S(C)(=O)=O)Oc2ccc(NC(=O)Nc3ccc(F)cc3)cc2CC1=O	nt	0.3	nt	nt	-5.8	nt
Cc1ccc(/C=C2\SC(=S)N(NS(=O)(=O)c3ccc(C)cc3)C2=O)cc1	24.1	0.4	49.5	-0.7	-4.9	-24.1
CCN(CC)c1ccc(-n2cc3c(=O)n(C)c(=O)n(C)c3c2)cc1	-73.5	nt	16.3	7.1	7.4	73.5*
CCc1nnc(N/N=C/c2ccc(O)c(OC)c2)n1N	6.7	0.1	-0.7	-6.6	0.3	-6.7
O=Cc1c(Sc2ccccn2)nc2ccccn2c1=O	-77.3	nt	3.7	-2.7	2.9	77.3*
